Data: ChEMBL document CHEMBL1773039, “Structure-Activity Study of Dihydrocinnamic Acids and Discovery of the Potent FFA1 (GPR40) Agonist TUG-469” (ACS Med Chem Lett, 2010)
pEC50: −log10 of the molar value. Activity calls are given as the source filed them. No cut-off for these calls is given here.

Legend:
[1] = target: T1, Free fatty acid receptor 1 (Homo sapiens, UniProt O14842); test: Agonist activity at human FFA1 transfected in 1321N1 cells assessed as calcium mobilization by microplate assay; assay type: functional, cell-based
Procedure, shortened: (§1)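 Calcium mobilization in hFFA1-expressing cells was measured as full concentration-response curves and reported as pEC50. Efficacy is % of the response to 10 μM of the reference agonist.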

[2] = target: T1, Free fatty acid receptor 1; test: Agonist activity at human FFA1 transfected in 1321N1 cells under serum-free condition after 1 hr by dose response curve/dynamic mass redistribution optical biosensor assay; assay type: functional, cell-based
Procedure, shortened: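 hFFA1-transfected 1321N1 cells were exposed to a range of agonist concentrations. Label-free dynamic mass redistribution was tracked over time as the resonant wavelength shift (pm), a read-out of receptor activation. pEC50 was taken from concentration-response curves of this signal.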

[3] = target: T2, Peroxisome proliferator-activated receptor gamma (Homo sapiens) (UniProt P37231); test: Transactivation of human PPARgamma ligand binding domain transfected in mouse embryo fibroblasts at 100 uM after 18 hrs analyzed by photinus and renilla luciferase activity by luminometry relative to 1 uM rosiglitazone
T2 sequence (whole entry): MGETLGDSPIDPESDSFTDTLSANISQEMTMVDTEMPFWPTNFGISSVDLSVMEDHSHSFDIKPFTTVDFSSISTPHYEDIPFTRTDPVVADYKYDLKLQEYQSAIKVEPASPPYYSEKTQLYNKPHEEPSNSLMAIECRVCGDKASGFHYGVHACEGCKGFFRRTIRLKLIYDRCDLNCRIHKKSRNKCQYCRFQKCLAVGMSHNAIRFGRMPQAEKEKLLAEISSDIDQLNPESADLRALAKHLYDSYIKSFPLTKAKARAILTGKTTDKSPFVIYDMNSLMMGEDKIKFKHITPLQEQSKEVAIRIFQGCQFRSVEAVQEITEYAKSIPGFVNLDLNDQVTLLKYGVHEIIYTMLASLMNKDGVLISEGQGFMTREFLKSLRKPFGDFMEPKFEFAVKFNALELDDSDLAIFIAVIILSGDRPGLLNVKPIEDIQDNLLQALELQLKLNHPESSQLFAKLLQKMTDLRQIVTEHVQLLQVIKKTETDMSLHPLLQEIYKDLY

[4] = target: T1, Free fatty acid receptor 1; test: Agonist activity at human FFA1 transfected in 1321N1 cells assessed as calcium mobilization by microplate assay relative to 10 uM TUG-20; assay type: functional, cell-based; procedure, shortened: as §1
[5] = target: T2, Peroxisome proliferator-activated receptor gamma (Homo sapiens); test: Transactivation of human PPARgamma ligand binding domain transfected in mouse embryo fibroblasts assessed as renilla luciferase activity at 1 uM after 18 hrs by luminometry relative to 1 uM rosiglitazone
[6] = target: Free fatty acid receptor 2 (Homo sapiens) (UniProt O15552); test: Agonist activity at human GPR43 in HEK293 cells
Homo sapiens = organism: Homo sapiens; test: Selectivity for human FFA1 over human PPARgamma
[7] = target: Free fatty acid receptor 3 (Homo sapiens) (UniProt O14843); test: Agonist activity at human GPR41 in HEK293 cells
[8] = target: T1, Free fatty acid receptor 1; test: Agonist activity at human FFA1 transfected in 1321N1 cells assessed as calcium mobilization by microplate assay in presence of 0.05 % bovine serum albumin; assay type: functional, cell-based
Procedure, shortened: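 Calcium-response assay at hFFA1, with 0.05% BSA added to the assay because the compound dissolves poorly.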

[9] = target: T1, Free fatty acid receptor 1; test: Agonist activity at human FFA1 transfected in 1321N1 cells assessed as calcium mobilization by microplate assay in presence of 0.5 % bovine serum albumin; assay type: functional, cell-based
[10] = target: T1, Free fatty acid receptor 1; test: Agonist activity at human FFA1 transfected in 1321N1 cells assessed as calcium mobilization by microplate assay relative to linoleic acid; assay type: functional, cell-based

Chain of Free fatty acid receptor 3 (Homo sapiens) (O14843 whole entry, looked up): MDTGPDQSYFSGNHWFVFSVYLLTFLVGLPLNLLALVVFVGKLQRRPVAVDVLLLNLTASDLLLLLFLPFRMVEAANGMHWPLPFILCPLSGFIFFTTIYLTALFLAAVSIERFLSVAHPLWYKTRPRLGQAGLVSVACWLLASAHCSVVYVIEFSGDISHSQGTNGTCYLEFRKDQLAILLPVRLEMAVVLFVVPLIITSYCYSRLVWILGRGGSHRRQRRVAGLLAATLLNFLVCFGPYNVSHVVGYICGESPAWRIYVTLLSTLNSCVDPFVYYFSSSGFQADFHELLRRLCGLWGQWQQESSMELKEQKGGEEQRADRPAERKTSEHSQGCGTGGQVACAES
Chain of Free fatty acid receptor 2 (Homo sapiens) (O15552 whole entry, looked up): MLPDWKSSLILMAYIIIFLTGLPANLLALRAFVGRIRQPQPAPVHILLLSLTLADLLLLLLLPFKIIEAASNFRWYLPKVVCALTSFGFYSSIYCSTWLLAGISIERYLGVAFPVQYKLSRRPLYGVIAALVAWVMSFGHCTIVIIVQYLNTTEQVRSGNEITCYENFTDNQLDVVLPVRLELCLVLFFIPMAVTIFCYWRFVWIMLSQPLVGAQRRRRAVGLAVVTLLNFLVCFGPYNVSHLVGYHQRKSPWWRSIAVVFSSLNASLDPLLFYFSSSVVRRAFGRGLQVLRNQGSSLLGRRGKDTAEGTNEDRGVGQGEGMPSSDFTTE
T1 sequence (O14842 whole entry): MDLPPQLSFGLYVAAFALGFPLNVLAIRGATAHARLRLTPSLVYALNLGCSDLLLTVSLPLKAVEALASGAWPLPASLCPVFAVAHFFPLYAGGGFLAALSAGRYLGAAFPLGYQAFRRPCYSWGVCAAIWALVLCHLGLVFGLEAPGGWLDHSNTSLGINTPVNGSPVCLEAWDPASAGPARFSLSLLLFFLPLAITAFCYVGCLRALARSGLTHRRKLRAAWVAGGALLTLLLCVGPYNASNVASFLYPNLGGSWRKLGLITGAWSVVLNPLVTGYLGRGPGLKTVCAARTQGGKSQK

| SMILES | pEC50 [1] | pEC50 [2] | Activity [3] | Efficacy [4] [%] | Activity [5] | Activity [6] | fold change (FC) (Homo sapiens) | Activity [7] | pEC50 [8] | pEC50 [9] | Activity [10] [%] |
| --- | --- | --- | --- | --- | --- | --- | --- | --- | --- | --- | --- |
| O=C(O)CCc1ccc(NCc2cccc(Oc3ccccc3)c2)cc1 [GW9508] | 7.54 | 7.06 | 54% | 103 |  |  |  |  |  |  |  |
| Cc1cc(Oc2ncc(C(F)(F)F)cc2Cl)ccc1CC1SC(=O)NC1=O (stereo unspecified) | 6.75 |  |  | 103 |  |  |  |  |  |  |  |
| O=C(O)CCc1ccc(OCc2ccc(Br)cc2)cc1 | 6.26 |  |  | 98 | inactive | inactive | > 100 | inactive |  |  |  |
| Cc1ccc(-c2cccc(CNc3ccc(CCC(=O)O)cc3)c2)cc1 | 6.90 |  | 31% | 92 | inactive | inactive | > 100 | inactive |  |  |  |
| O=C(O)CCc1ccc(NCc2ccccc2)cc1 | 6.12 |  | 7% | 89 | inactive | inactive | > 100 | inactive |  |  |  |
| O=C(O)CCc1ccc(OCc2cccc(Br)c2)cc1 | 7.05 |  | 19% | 99 | inactive | inactive | > 100 | inactive |  |  |  |
| O=C(O)CCc1ccc(NCc2ccc(Oc3ccccc3)cc2)cc1 | 6.74 |  | 34% | 100 | inactive | inactive | > 100 | inactive |  |  |  |
| O=C(O)CCc1ccc(OCc2ccc(-c3ccccc3)cc2)cc1 | 6.04 |  | inactive | 97 | inactive | inactive | > 100 | inactive |  |  |  |
| O=C(O)CCc1ccc(NCc2ccc(-c3ccccc3)cc2)cc1 | 6.38 |  | 23% | 92 | inactive | inactive | > 100 | inactive |  |  |  |
| O=C(O)CCc1ccc(NCc2cccc(C(F)(F)F)c2)cc1 | 6.73 |  |  | 102 | inactive | inactive | > 100 | inactive |  |  |  |
| O=C(O)CCc1ccc(C#Cc2ccccc2)cc1 | 6.70 |  |  | 108 | inactive | inactive | > 100 | inactive |  |  |  |
| O=C(O)CCc1ccc(OCc2ccc(Oc3ccccc3)cc2)cc1 | 6.69 |  | 23% | 98 | inactive | inactive | > 100 | inactive |  |  |  |
| Cc1ccccc1-c1cccc(COc2ccc(CCC(=O)O)cc2)c1 | 7.30 | 6.58 | 37% | 112 | inactive | inactive | > 100 | inactive | 7.09 | 6.25 |  |
| N#Cc1cccc(COc2ccc(CCC(=O)O)cc2)c1 | 6.28 |  |  | 102 | inactive | inactive | > 100 | inactive |  |  |  |
| CC(Oc1ccc(CCC(=O)O)cc1)c1ccccc1 (stereo unspecified) | 5.48 |  |  | 106 | inactive | inactive | > 100 | inactive |  |  |  |
| O=C(O)CCc1ccc(OCc2ccccc2Br)cc1 | 6.35 |  |  | 99 | inactive | inactive | > 100 | inactive |  |  |  |

| SMILES | pEC50 [1] | pEC50 [2] | Activity [3] | Efficacy [4] [%] | Activity [5] | Activity [6] | fold change (FC) (Homo sapiens) | Activity [7] | pEC50 [8] | pEC50 [9] | Activity [10] [%] |
| --- | --- | --- | --- | --- | --- | --- | --- | --- | --- | --- | --- |
| COc1ccccc1-c1cccc(COc2ccc(CCC(=O)O)cc2)c1 | 6.92 |  | 37% | 105 | inactive | inactive | > 100 | inactive |  |  |  |
| O=C(O)CCc1ccc(COc2ccccc2)cc1 | 5.20 |  | inactive | 88 | inactive | inactive | > 100 | inactive |  |  |  |
| O=C(O)CCc1ccc(CNc2ccccc2)cc1 | 4.67 |  | inactive | 101 | inactive | inactive | > 100 | inactive |  |  |  |
| O=C(O)CCc1ccc(NCc2cccc(Br)c2)cc1 | 6.76 |  | 27% | 110 | inactive | inactive | > 100 | inactive |  |  |  |
| O=C(O)CCc1ccc(OCc2ccccc2-c2ccccc2)cc1 |  |  |  |  | inactive | inactive | > 100 | inactive |  |  |  |
| O=C(O)CCc1ccc(OCc2ccccc2)c(I)c1 | 4.90 |  | 42% | 81 | inactive | inactive | > 100 | inactive |  |  |  |
| O=C(O)CCc1ccc2oc(-c3ccccc3)cc2c1 | 5.61 |  | inactive | 92 | inactive | inactive | > 100 | inactive |  |  |  |
| O=C(O)CCc1ccc(OCc2cccc(Oc3ccccc3)c2)cc1 | 7.24 |  | 51% | 98 | inactive | inactive | > 100 | inactive |  |  |  |
| O=C(O)CCc1ccc(NCc2cccc(-c3ccccc3)c2)cc1 | 7.27 |  | 33% | 101 | inactive | inactive | > 100 | inactive |  |  |  |
| O=C(O)CCc1ccc(OCc2cccc(C(F)(F)F)c2)cc1 | 7.08 |  |  | 103 | inactive | inactive | > 100 | inactive |  |  |  |
| O=C(O)CCc1ccc(OCc2cccc(-c3ccccc3)c2)cc1 | 6.87 |  | 25% | 105 | inactive | inactive | > 100 | inactive |  |  |  |
| O=C(O)CCc1ccc(OCc2ccccc2)cc1 [BENZYLOXYPHENYLPROPANOIC ACID] | 6.34 | 6.08 | 7% |  | inactive | inactive |  | inactive |  |  | 123 |
| O=C(O)CCc1ccc(CCc2ccccc2)cc1 | 5.44 |  |  | 116 | inactive | inactive | > 100 | inactive |  |  |  |
| COc1ccccc1-c1cccc(CNc2ccc(CCC(=O)O)cc2)c1 | 7.16 |  | 51% | 109 | inactive | inactive | > 100 | inactive |  |  |  |
| Cc1ccc(-c2cccc(COc3ccc(CCC(=O)O)cc3)c2)cc1 | 6.31 |  | 15% | 86 | inactive | inactive | > 100 | inactive |  |  |  |
